The source made the active and inactive calls. The rule behind the calls is not given here.
Assays:
[1] = Inhibition of BCR-ABL-mediated proliferation of mouse BAF3 cells transformed with TEL-Kinase construct; assay type: cell-based
[2] = Tmax in tumor of RT112/luc1 cells implanted athymic nude mouse at 5 mg/kg, iv by LC/MS/MS analysis; assay type: ADME, organism-based, Neoplasm; set-up: dose 5 mg/kg, route intravenous
Summary of the method: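 Female athymic nude mice carrying subcutaneous RT112/luc1 tumors (ca. 300–400 mm3). Dosing was 5 mg/kg iv by tail vein in NMP/PEG200 (1:9) or 20 mg/kg by oral gavage as a suspension in PEG300/D5W (2:1). Groups (n = 4) were sacrificed from 0.083 to 24 h. Plasma and tumor were measured by LC-MS/MS (LOQ 5 ng/mL, 10 ng/g). Noncompartmental analysis used the linear trapezoidal AUC; F was calculated from dose-normalized AUC.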

[3] = Half life in plasma of RT112/luc1 cells implanted athymic nude mouse at 5 mg/kg, iv by LC/MS/MS analysis; assay type: ADME, organism-based; set-up: dose 5 mg/kg, route intravenous
Summary of the method: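 Female athymic nude mice carried subcutaneous RT112/luc1 tumors (5×10^6 cells, 50% Matrigel; about 300–400 mm3). Dosing was either 5 mg/kg iv by tail vein in NMP/PEG200 (1:9) or 20 mg/kg oral suspension in PEG300/D5W (2:1). Groups of mice (n = 4) were sacrificed at 0.083–24 h. Plasma and tumor levels were measured by LC-MS/MS (LOQ 5 ng/mL, 10 ng/g).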

[4] = Apparent terminal half life in Wistar rat at 10 mg/kg, po by LC-MS/MS analysis; assay type: ADME, organism-based; set-up: dose 10 mg/kg, route oral; settings: in vivo, read-out: t1/2 lambda z (converted)
Summary of the method: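 Female Wistar rats. IV: 5 mg/kg into the femoral vein as a solution in NMP/PEG200 (1:9, v/v). Oral: monophosphate salt at 10 mg/kg (free base equivalents) as a solution in acetic acid–acetate buffer pH 4.6/PEG300. Plasma was taken by sublingual bleeding at 0.083–24 h, from staggered groups (n = 4) or one sequentially bled group. Assayed by LC-MS/MS (LOQ 10 ng/mL); noncompartmental analysis.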

[5] = system: RT-112; test: Antiproliferative activity against human RT112 cells overexpressing wild type FGFR3 after 72 hrs; assay type: functional, cell-based; settings: RT-112, 72 h
Summary of the method: (§1)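 Bladder cancer lines from ATCC or DSMZ were seeded in 96-well plates (RT4, RT112 at 8500 cells/well; others at 5000 cells/well) in growth medium. Compound dilutions or DMSO were added 24 h later and incubated 72 h. Cells were fixed with glutaraldehyde, stained with 0.05% methylene blue and eluted with 3% HCl, then OD650 nm was read.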

[6] = system: J82; test: Antiproliferative activity against human J82 cells after 72 hrs; assay type: functional, cell-based; settings: J82, 72 h; summary of the method: as §1
[7] = target: MAP kinase-activated protein kinase 2 (Homo sapiens, UniProt P49137); test: Inhibition of recombinant MK2
Sequence of MAP kinase-activated protein kinase 2 (P49137 whole entry): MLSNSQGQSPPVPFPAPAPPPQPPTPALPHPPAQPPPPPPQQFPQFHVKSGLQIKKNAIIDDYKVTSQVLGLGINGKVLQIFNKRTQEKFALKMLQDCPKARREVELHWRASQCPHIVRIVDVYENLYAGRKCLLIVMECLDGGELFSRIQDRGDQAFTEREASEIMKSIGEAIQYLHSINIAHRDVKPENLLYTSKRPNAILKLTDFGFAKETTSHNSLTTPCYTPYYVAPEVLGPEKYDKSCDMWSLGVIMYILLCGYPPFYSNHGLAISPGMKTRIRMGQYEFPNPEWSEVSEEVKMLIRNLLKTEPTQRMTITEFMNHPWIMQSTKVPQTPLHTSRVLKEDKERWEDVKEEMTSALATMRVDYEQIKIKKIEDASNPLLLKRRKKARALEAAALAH
Summary of the method: (§2)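 Purified recombinant kinases with peptide substrates and ATP at each kinase's Km. Read-out was microfluidic mobility shift.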

[8] = target: MAP kinase-interacting serine/threonine-protein kinase 1 (Homo sapiens, UniProt Q9BUB5); test: Inhibition of recombinant MNK1
Sequence of MAP kinase-interacting serine/threonine-protein kinase 1 (Q9BUB5 whole entry): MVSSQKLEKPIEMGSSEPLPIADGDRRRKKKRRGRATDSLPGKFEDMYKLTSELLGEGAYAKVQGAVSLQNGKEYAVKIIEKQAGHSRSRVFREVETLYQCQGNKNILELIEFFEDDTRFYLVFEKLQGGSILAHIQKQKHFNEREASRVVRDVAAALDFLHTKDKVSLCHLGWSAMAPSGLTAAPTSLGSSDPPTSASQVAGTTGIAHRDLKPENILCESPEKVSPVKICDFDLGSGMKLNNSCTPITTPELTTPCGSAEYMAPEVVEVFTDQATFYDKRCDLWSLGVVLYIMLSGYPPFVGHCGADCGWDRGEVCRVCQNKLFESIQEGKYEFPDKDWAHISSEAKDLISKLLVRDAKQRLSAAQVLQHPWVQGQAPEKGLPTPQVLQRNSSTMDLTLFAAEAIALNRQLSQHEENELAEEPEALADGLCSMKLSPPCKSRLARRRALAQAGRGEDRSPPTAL
Summary of the method: (§3)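 Purified recombinant kinases under optimized conditions with peptide substrates. ATP was set at each kinase's Km. Phosphorylation was read by microfluidic mobility-shift separation of substrate and product; IC50 determined.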

[9] = target: MAP kinase-interacting serine/threonine-protein kinase 2 (Homo sapiens, UniProt Q9HBH9); test: Inhibition of recombinant MNK2
Sequence of MAP kinase-interacting serine/threonine-protein kinase 2 (Q9HBH9 whole entry): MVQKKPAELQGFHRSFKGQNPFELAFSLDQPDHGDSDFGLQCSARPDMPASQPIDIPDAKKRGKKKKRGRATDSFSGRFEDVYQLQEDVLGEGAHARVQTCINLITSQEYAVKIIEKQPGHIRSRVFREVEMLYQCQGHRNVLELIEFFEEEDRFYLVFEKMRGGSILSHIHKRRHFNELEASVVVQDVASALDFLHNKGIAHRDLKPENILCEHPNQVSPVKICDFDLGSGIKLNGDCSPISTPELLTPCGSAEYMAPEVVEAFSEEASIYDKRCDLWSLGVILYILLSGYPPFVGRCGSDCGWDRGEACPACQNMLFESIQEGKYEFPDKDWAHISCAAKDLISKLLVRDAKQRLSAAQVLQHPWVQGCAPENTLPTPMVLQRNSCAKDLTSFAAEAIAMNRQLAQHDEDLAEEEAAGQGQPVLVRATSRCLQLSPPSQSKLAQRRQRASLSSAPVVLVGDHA
Summary of the method: (§4)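 Purified recombinant kinases under optimized conditions, with peptide substrates and ATP at each kinase's Km. Phosphorylation was read out by microfluidic mobility shift, and IC50 values were obtained.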

[10] = target: Serine/threonine-protein kinase PAK 2 (Homo sapiens, UniProt Q13177); test: Inhibition of recombinant PAK2; summary of the method: as §3
Sequence of Serine/threonine-protein kinase PAK 2 (Q13177 whole entry): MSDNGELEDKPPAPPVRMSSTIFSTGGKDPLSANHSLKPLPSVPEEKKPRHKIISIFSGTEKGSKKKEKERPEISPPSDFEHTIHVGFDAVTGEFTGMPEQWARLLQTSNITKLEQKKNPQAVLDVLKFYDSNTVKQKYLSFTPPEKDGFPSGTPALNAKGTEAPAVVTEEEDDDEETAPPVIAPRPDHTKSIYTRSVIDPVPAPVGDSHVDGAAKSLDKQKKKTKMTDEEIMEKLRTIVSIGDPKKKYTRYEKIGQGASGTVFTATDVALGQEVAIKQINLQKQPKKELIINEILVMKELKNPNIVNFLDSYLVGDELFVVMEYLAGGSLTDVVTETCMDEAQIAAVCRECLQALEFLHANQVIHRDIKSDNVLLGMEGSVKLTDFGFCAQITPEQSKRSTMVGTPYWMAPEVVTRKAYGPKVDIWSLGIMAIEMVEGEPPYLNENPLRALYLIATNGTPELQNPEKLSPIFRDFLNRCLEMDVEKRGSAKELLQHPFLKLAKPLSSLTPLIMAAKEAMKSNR

[11] = target: Mitogen-activated protein kinase kinase kinase 8 (Homo sapiens, UniProt P41279); test: Inhibition of recombinant COT; summary of the method: as §4
Sequence of Mitogen-activated protein kinase kinase kinase 8 (P41279 whole entry): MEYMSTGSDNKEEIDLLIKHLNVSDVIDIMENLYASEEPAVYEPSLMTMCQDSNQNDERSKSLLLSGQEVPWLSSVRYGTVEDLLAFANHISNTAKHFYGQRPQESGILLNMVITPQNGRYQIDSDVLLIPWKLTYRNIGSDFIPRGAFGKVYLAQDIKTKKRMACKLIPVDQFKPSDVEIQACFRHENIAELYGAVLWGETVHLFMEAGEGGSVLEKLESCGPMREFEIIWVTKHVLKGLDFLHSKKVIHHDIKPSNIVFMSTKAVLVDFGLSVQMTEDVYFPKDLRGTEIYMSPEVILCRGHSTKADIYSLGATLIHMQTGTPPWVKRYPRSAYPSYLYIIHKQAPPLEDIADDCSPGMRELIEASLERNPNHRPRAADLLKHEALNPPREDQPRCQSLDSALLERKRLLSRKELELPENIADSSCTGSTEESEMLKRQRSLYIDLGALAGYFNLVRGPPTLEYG

[12] = target: Mitogen-activated protein kinase 1 (Homo sapiens, UniProt P28482); test: Inhibition of recombinant ERK2; summary of the method: as §3
Sequence of Mitogen-activated protein kinase 1 (P28482 whole entry): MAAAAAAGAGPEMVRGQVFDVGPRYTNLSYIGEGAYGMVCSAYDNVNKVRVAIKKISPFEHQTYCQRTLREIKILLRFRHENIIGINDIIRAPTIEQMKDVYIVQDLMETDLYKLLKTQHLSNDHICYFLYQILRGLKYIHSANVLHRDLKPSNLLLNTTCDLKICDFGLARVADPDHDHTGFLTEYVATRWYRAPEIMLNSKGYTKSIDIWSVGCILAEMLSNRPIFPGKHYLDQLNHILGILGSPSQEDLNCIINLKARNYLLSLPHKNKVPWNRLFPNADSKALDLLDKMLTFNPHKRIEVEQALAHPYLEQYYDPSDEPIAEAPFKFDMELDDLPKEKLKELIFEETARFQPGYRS

[13] = target: Tyrosine-protein kinase HCK (Homo sapiens, UniProt P08631); test: Inhibition of recombinant HCK; summary of the method: as §3
Sequence of Tyrosine-protein kinase HCK (P08631 whole entry): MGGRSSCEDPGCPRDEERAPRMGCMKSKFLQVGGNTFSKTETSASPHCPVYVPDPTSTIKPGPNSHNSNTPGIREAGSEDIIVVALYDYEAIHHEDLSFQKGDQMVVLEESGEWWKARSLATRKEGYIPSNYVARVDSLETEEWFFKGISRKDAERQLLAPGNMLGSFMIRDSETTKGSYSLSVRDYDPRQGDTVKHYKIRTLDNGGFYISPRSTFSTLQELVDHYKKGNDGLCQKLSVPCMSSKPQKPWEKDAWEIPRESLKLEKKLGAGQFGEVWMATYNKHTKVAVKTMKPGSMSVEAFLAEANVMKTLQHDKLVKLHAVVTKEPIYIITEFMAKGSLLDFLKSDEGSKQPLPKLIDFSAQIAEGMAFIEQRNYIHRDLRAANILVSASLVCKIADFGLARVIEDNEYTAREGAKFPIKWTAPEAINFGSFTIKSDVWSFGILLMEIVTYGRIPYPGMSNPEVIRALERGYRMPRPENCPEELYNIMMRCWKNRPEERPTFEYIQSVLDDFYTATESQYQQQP

[14] = target: Tyrosine-protein kinase JAK1 (Homo sapiens, UniProt P23458); test: Inhibition of recombinant JAK1; summary of the method: as §3
[15] = target: Phosphatidylinositol 4,5-bisphosphate 3-kinase catalytic subunit beta isoform (Homo sapiens, UniProt P42338); test: Inhibition of recombinant PI3Kbeta by luminescent kinase assay
Sequence of Phosphatidylinositol 4,5-bisphosphate 3-kinase catalytic subunit beta isoform (P42338 whole entry, canonical isoform): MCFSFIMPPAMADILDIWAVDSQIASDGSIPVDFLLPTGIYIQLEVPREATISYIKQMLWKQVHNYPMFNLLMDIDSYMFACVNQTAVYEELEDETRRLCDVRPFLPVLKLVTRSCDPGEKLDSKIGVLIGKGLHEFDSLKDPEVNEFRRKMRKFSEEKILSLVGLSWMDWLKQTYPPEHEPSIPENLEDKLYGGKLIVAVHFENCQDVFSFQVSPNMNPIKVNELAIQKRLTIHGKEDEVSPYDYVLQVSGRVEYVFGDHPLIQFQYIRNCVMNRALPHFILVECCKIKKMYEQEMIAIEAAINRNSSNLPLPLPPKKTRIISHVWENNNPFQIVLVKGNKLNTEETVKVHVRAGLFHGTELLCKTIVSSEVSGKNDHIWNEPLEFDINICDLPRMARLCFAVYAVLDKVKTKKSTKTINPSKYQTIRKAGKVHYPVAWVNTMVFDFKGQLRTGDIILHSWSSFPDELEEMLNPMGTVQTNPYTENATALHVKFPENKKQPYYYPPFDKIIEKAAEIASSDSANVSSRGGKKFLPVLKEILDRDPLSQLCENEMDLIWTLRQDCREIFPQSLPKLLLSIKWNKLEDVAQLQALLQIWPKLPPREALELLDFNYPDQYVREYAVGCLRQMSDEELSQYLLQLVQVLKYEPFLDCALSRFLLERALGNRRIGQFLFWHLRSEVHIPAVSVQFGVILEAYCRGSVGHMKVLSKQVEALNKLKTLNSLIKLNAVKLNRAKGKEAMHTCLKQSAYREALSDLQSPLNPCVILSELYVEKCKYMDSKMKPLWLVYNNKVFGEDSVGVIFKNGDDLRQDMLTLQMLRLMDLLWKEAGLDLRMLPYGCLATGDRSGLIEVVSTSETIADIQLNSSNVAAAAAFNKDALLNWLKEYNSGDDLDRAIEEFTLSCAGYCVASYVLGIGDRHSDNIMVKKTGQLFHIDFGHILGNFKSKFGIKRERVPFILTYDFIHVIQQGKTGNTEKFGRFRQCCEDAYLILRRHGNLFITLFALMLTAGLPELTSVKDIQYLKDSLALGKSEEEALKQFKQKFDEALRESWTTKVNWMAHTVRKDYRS

[16] = target: Serine/threonine-protein kinase N2 (Homo sapiens, UniProt Q16513); test: Inhibition of recombinant PKN2; summary of the method: as §3
[17] = Inhibition of recombinant S6K; summary of the method: as §2
[18] = target: Proto-oncogene tyrosine-protein kinase Src (Homo sapiens, UniProt P12931); test: Inhibition of recombinant SRC
Sequence of Proto-oncogene tyrosine-protein kinase Src (P12931 2-536 limits assumed): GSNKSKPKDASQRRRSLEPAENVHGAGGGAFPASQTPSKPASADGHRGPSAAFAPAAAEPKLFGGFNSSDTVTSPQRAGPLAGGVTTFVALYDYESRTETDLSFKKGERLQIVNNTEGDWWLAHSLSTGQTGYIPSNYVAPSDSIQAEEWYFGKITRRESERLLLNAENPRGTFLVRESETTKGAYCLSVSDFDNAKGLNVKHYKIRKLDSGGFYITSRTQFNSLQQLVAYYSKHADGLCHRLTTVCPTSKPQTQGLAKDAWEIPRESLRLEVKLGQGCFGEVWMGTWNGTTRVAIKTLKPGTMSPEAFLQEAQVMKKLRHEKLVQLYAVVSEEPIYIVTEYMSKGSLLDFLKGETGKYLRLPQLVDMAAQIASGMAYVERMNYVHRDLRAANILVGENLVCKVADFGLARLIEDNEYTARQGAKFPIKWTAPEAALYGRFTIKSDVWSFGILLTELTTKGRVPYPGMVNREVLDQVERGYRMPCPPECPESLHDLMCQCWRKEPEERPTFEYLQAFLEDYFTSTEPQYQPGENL
Summary of the method: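 Purified recombinant kinases were tested under optimized conditions with peptide substrates. ATP was set at each kinase's Km. Phosphorylation was read out by microfluidic mobility shift, and IC50 values were determined.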

[19] = system: Rattus norvegicus; test: Inhibition of FGFR autophosphorylation in RT112 tumour bearing nude Rowett rat assessed as decrease in pMAPK concentration at 4.25 mg/kg, po administered as a single dose by Western blot analysis; assay type: functional, organism-based; set-up: dose 4.25 mg/kg
Summary of the method: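 RT112 subcutaneous xenografts in female nude Rowett rats (n = 4). Single oral gavage of the monophosphate salt at 4.25 or 8.51 mg/kg (free base equivalents) in acetic acid–acetate buffer pH 4.6/PEG300 (1:1). Tumors were collected at time points up to 24 h, frozen, homogenized and lysed. Western blots probed pFRS2(Tyr196) and pMAPK, with total FRS2, total MAPK or β-tubulin as loading controls.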

[20] = system: Rattus norvegicus; test: Inhibition of FGFR autophosphorylation in RT112 tumor bearing nude rowett rat assessed as decrease in pFRS2 concentration at 4.25 mg/kg, po administered as a single dose by Western blot analysis; assay type: functional, organism-based; set-up: dose 4.25 mg/kg
Summary of the method: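 RT112 tumor-bearing nude Rowett rats (n = 4) received a single oral dose of monophosphate salt at 4.25 or 8.51 mg/kg free base. Tumors were collected at time points up to 24 h and lysed in Tris/Triton buffer with vanadate and protease inhibitors. Western blots were run for pFRS2(Tyr196) and pMAPK, with total FRS2, total MAPK or β-tubulin as loading controls.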

[21] = system: Mus musculus; test: Toxicity in athymic nude mouse xenografted with human RT112 cells assessed as weight loss at 10 mg/kg, po administered for 12 days; assay type: organism-based, RT-112; set-up: dose 10 mg/kg, route oral; settings: in vivo, 288 h
Summary of the method: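 Female athymic nude mice carried orthotopic RT112/luc1 bladder tumors. Starting 14 days after inoculation, they were dosed orally at 0, 10 or 30 mg/kg/qd for 12 days as a suspension in PEG300/D5W (2:1). Body weight was recorded during treatment. Data are means ± SEM; ANOVA with Dunnett's test versus vehicle.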

[22] = system: RT-112; test: Antitumor activity against human RT112 cells xenografted in nude rowett rat assessed as tumor regression at 15 mg/kg, po qd administered for 20 days; assay type: functional
Summary of the method: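 Female nude Rowett rats aged 6–9 weeks were given 1×10^6 RT112 cells subcutaneously in HBSS/50% Matrigel. Treatment began at about 100 mm3 mean tumor volume (n = 8): monophosphate salt in acetate buffer pH 4.6/PEG300 (1:1) by gavage, 5 mL/kg, at 5, 10, 15 mg/kg/qd free base for 20 days. Tumors were measured by caliper (L×W×H×π/6). Readouts were T/C and % regression from start volume.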

Tmax [2]: 2 h
half-life [3]: 558 min
half-life [4]: 288 min
IC50 [7]: > 10 µM
IC50 [8]: > 10 µM
IC50 [9]: > 10 µM
IC50 [10]: > 10 µM
IC50 [11]: > 10 µM
IC50 [12]: > 10 µM
IC50 [13]: > 10 µM
IC50 [14]: > 10 µM
IC50 [15]: > 9 µM
IC50 [16]: > 10 µM
IC50 [17]: > 10 µM
IC50 [18]: > 10 µM
SMILES: CCN1CCN(c2ccc(Nc3cc(N(C)C(=O)Nc4c(Cl)c(OC)cc(OC)c4Cl)ncn3)cc2)CC1.O=P(O)(O)O [INFIGRATINIB PHOSPHATE]
IC50 [1]: 2190 nM
IC50 [5]: 5 nM
IC50 [6]: > 3000 nM
inhibition [19]: Active
inhibition [20]: Active
Activity [21]: Non-toxic
Activity [22]: 73%

Reference: ChEMBL document CHEMBL1833940, “Discovery of 3-(2,6-dichloro-3,5-dimethoxy-phenyl)-1-{6-[4-(4-ethyl-piperazin-1-yl)-phenylamino]-pyrimidin-4-yl}-1-methyl-urea (NVP-BGJ398), a potent and selective inhibitor of the fibroblast growth factor receptor family of receptor tyrosine kinase” (J Med Chem, 2011)
